Test results taken from ChEMBL document CHEMBL3763044, “Pyridoxine hydroxamic acids as novel HIV-integrase inhibitors” (Bioorg Med Chem Lett, 2016).

What was measured:
[1] = Inhibition of HIV integrase strand transfer activity; set-up: species or system Human immunodeficiency virus
Procedure, shortened: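 Strand-transfer assay on purified integrase using 3'-processed oligonucleotides. % inhibition = [1 − (sample counts/mean positive control)] × 100, plotted against log molar concentration. IC50 is taken from a sigmoidal dose-response fit with variable slope and is the mean of at least three experiments.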

[2] = test system: Human immunodeficiency virus 1; test: Antiviral activity against luciferase-bearing envelope-defective HIV-1 NL4-3 pseudotype virus infected in human MT4 cells co-infected with HIV1 HXBc2 envelope by single cycle infection assay; assay type: functional, organism-based; settings: Human immunodeficiency virus 1, NL4-3, MT4
Procedure, shortened: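 Single-cycle infection of MT-4 cells with a luciferase-bearing env-defective NL-4.3 virus pseudotyped with HIV-1 env (HXBc2), read by luciferase. EC50 is the mean of at least three experiments.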

[3] = Cytotoxicity against human MT4 cells; assay type: cell-based
Procedure, shortened: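 Cytotoxicity measured in MT-4 cells in parallel with the 7-day multi-cycle antiviral assay. CC50 is the mean of at least three experiments.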

[4] = molecular target: Human immunodeficiency virus type 1 integrase (Human immunodeficiency virus 1, UniProt Q7ZJM1, N155H); test: Inhibition of HIV integrase N155H mutant
[5] = Half life in Sprague-Dawley rat at 5 mg/kg, iv and 50 mg/kg, po by LC/MS/MS analysis; assay type: ADME, organism-based; settings: in vivo
Procedure, shortened: (§1)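 Female Sprague-Dawley rats randomly assigned to two groups: 13 rats dosed 5 mg/kg intravenously, 8 rats dosed 50 mg/kg orally. Blood collected at 7 time points after dosing. Bioavailability taken over 24 h.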

[6] = Plasma protein binding in rat by Rapid Equilibrium Dialysis method; assay type: ADME, cell-free; settings: read-out: PPB (converted)
Procedure, shortened: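 Protein binding measured by rapid equilibrium dialysis.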

[7] = test system: Salmonella typhimurium; test: Mutagenicity in Salmonella typhimurium by Ames test; assay type: toxicity, organism-based; settings: salmonella enterica subsp. enterica serovar typhimurium
[8] = Plasma concentration in rat at 50 mg/kg after 18 hrs; assay type: ADME, organism-based
Procedure, shortened: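 Female Sprague-Dawley rats (8) given 50 mg/kg orally, with blood collected at 7 time points after dosing.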

[9] = test system: Human immunodeficiency virus; test: Ratio of EC90 for HIV integrase assessed as accumulation of 2-LTR to IC50 for HIV integrase strand transfer activity
[10] = test system: Human immunodeficiency virus 1; test: Antiviral activity against luciferase-bearing envelope-defective HIV-1 NL4-3 pseudotype virus infected in human MT4 cells co-infected with HIV1 HXBc2 envelope after 7 days by multi-cycle assay; assay type: functional, organism-based; settings: Human immunodeficiency virus 1, NL4-3, MT4, 168 h
Procedure, shortened: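 Multi-cycle antiviral assay run for 7 days in MT-4 cells, in parallel with the cytotoxicity assay. EC50 is the mean of at least three experiments.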

[11] = Inhibition of […] reverse transcriptase
[12] = Therapeutic index, ratio of CC50 for human MT4 cells to EC50 for luciferase-bearing envelope-defective HIV-1 NL4-3 pseudotype virus infected in human MT4 cells co-infected with HIV1 HXBc2 envelope; assay type: cell-based; settings: read-out: Ratio CC50/EC50
[13] = Lipophilicity Log P of the compound; assay type: physicochemical; settings: octanol/water
[14] = test system: Human immunodeficiency virus; test: Ratio of EC50 for HIV integrase assessed as accumulation of 2-LTR to IC50 for HIV integrase strand transfer activity
[15] = molecular target: RNA-directed RNA polymerase (Hepacivirus hominis, UniProt O39930); test: Inhibition of HCV RNA polymerase
[16] = Oral bioavailability in Sprague-Dawley rat at 50 mg/kg after 24 hrs by LC/MS/MS analysis; assay type: ADME, organism-based; settings: in vivo; procedure, shortened: as §1

Sequence of Human immunodeficiency virus type 1 integrase (Q7ZJM1 entry or part of it N155H): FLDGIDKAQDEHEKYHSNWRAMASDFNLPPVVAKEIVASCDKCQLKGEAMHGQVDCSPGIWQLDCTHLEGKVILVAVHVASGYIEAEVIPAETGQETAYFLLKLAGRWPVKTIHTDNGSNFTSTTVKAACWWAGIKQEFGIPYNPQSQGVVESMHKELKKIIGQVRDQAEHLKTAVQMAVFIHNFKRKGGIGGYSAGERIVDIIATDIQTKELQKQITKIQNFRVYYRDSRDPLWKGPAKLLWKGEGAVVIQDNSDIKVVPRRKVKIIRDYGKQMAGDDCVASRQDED
Sequence of RNA-directed RNA polymerase (O39930 whole entry): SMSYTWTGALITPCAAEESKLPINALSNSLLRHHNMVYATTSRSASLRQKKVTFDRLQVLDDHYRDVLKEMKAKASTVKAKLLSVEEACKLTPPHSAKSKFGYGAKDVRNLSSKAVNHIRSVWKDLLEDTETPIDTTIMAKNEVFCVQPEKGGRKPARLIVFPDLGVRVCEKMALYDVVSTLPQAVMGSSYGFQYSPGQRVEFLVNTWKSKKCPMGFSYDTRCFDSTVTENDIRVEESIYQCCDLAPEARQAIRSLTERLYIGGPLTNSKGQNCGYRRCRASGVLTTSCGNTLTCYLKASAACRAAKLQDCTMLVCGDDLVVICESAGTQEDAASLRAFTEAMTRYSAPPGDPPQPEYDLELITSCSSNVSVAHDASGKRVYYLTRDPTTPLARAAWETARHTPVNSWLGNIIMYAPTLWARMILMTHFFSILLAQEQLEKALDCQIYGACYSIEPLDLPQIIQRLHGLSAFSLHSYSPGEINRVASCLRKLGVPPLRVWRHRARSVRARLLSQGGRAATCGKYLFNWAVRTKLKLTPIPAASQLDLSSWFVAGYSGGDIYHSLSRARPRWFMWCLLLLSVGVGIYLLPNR

SMILES	IC50 [1]	EC50 [2]	CC50 [3]	also measured
O=C(NO)c1ncc(CS(=O)(=O)Cc2ccc(F)cc2)c(CO)c1O	2300 nM	4350 nM	16000 nM	
O=C(Cc1ccccc1)Nc1cnc(C(=O)NO)c(O)c1CO		100 nM	54000 nM	
O=C(Cc1ccc(Cl)c(Cl)c1)Nc1cnc(C(=O)NO)c(O)c1CO		40 nM	50000 nM	
O=C(NO)c1ncc(CCc2ccc(F)cc2)c(CO)c1O	327 nM	76 nM	21000 nM	
O=C(NO)c1ncc(/C=C/c2ccc(F)cc2)c(CO)c1O	> 100000 nM	> 10000 nM	50000 nM	
O=C(CC1CCCCC1)Nc1cnc(C(=O)NO)c(O)c1CO		11000 nM	50000 nM	
O=C(NO)c1ncc(CCCc2ccc(F)cc2)c(CO)c1O	550 nM	500 nM	2000 nM	
O=C(NO)c1ncc(CS(=O)(=O)c2ccc(F)cc2)c(CO)c1O	10000 nM	9300 nM	50000 nM	
O=C(Nc1ccc(F)cc1)c1cnc(C(=O)NO)c(O)c1CO	328 nM	40 nM	50000 nM	
O=C(Cc1ccc(F)c(F)c1)Nc1cnc(C(=O)NO)c(O)c1CO		100 nM	51000 nM	
O=C(NO)c1ncc(CNCc2ccc(F)cc2)c(CO)c1O	550 nM	695 nM	20000 nM	
O=C(Cc1cc(F)cc(F)c1)Nc1cnc(C(=O)NO)c(O)c1CO		400 nM	31000 nM	
O=C(Cc1ccc(F)c(Cl)c1)Nc1cnc(C(=O)NO)c(O)c1CO	29 nM	25 nM	22000 nM	EC50 [4]: > 300 nM; half-life [5]: 43.8 min; fraction unbound [6]: 0.11; Activity [7]: Non-toxic; concentration at 18 h [8]: > 25 nM; Ratio [9]: 10; EC50 [10]: 128 nM; EC50 [11]: > 50000 nM; selectivity ratio [12]: > 1000; logP [13]: 0.6; Ratio [14]: 7; EC50 [15]: > 50000 nM; bioavailability [16]: 25%
Cc1ccc(CC(=O)Nc2cnc(C(=O)NO)c(O)c2CO)cc1		4500 nM	32000 nM	
COc1ccc(CC(=O)Nc2cnc(C(=O)NO)c(O)c2CO)cc1		1500 nM	25000 nM	
O=C(Cc1ccc2c(c1)OCO2)Nc1cnc(C(=O)NO)c(O)c1CO		1860 nM	50000 nM	
O=C(NO)c1ncc(CSc2ccc(F)cc2)c(CO)c1O	250 nM			
O=C(NO)c1ncc(COCc2ccc(F)cc2)c(CO)c1O	80 nM	15 nM	11000 nM	
O=C(NO)c1ncc(COc2ccc(F)cc2)c(CO)c1O	41 nM	7 nM	27000 nM	
O=C(NO)c1ncc(CNc2ccc(F)cc2)c(CO)c1O	25 nM	20 nM	50000 nM	
O=C(NCCc1ccc(F)cc1)c1cnc(C(=O)NO)c(O)c1CO	2300 nM	2000 nM	23000 nM	
O=C(Nc1cnc(C(=O)NO)c(O)c1CO)c1ccc(F)cc1	300 nM	6300 nM	50000 nM	
